Results published in ChEMBL document CHEMBL3997800, “Discovery of Multitarget Agents Active as Broad-Spectrum Antivirals and Correctors of Cystic Fibrosis Transmembrane Conductance Regulator for Associated Pulmonary Diseases” (J Med Chem, 2017).
Active and inactive are the calls of the source. No cut-off for these calls is given here.

How the values were obtained:
[1] = Selectivity index, ratio of CC50 for human RD cells assessed as change in cell morphology to EC50 for Enterovirus 71; format: toxicity; conditions: read-out: Ratio CC50/EC50
Method in brief: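 SI is CC50/EC50. CC50 is from microscopically detected morphology change in uninfected RD cells and EC50 from the EV71 CPE-reduction assay in RD cells.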

[2] = target: CDK9/cyclin T1 (Homo sapiens) (UniProt O60563+P50750); test: Inhibition of CDK9/cyclin T1 (unknown origin) assessed as residual activity at 100 uM by ADP-Glo bioluminescence assay relative to control relative to control; format: protein-complex assay
Method in brief: (§1)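 Kinase reactions followed manufacturer's instructions with 10-50 ng enzyme, in 10 µL for 10 min at 30 °C; NP-40 or BSA added for some kinases. Compound at 100 µM. Residual activity is the mean of two independent replicates.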

[3] = target: CDK6/cyclin D1 (Homo sapiens) (UniProt P24385+Q00534); test: Inhibition of CDK6/cyclin D1 (unknown origin) assessed as residual activity at 100 uM by ADP-Glo bioluminescence assay relative to control relative to control; format: protein-complex assay; method in brief: as §1
[4] = target: Tyrosine-protein kinase ABL1 (Homo sapiens) (UniProt P00519); test: Inhibition of full length ABL (unknown origin) assessed as residual activity at 100 uM by ADP-Glo bioluminescence assay relative to control relative to control; method in brief: as §1
Chain of Tyrosine-protein kinase ABL1 (Homo sapiens) (P00519 whole entry): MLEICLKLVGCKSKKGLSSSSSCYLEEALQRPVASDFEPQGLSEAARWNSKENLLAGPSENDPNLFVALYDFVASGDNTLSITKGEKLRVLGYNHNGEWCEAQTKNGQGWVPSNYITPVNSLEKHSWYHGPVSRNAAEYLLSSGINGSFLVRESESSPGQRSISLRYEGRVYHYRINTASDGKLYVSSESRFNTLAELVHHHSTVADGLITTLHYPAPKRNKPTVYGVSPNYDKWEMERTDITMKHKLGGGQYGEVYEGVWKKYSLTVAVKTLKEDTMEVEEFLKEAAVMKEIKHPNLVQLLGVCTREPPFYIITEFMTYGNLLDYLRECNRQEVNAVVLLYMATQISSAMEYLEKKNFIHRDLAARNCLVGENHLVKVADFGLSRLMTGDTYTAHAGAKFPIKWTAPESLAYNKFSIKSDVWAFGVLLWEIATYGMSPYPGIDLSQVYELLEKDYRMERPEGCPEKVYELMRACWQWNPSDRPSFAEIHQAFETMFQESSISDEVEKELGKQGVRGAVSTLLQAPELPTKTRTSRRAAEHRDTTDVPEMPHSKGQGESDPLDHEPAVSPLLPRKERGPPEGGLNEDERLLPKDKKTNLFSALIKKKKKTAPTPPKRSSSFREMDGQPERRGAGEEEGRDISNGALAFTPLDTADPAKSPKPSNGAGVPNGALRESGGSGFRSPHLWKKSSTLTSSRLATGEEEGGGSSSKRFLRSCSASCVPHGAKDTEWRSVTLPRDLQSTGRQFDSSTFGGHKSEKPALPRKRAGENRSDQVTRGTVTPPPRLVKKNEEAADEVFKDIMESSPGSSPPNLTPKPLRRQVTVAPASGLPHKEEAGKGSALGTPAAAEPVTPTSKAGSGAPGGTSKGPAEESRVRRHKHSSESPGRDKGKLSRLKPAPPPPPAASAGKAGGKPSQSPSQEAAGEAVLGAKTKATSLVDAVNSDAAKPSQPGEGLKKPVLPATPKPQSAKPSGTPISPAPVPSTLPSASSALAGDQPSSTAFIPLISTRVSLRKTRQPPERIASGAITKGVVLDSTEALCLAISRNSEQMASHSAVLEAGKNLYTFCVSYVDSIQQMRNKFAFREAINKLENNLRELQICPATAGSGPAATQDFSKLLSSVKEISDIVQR

[5] = test system: Echovirus E11; test: Antiviral activity against Echovirus 11 after 2 to 3 days; format: functional; conditions: Enterovirus B
[6] = test system: Enterovirus A71; test: Antiviral activity against Enterovirus 71 infected in RD cells assessed as reduction in virus-induced cytopathic effect incubated for 2 to 3 days; format: functional, cell-based; conditions: Enterovirus A, RD; read-out: EC50
Method in brief: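 RD cells seeded at 20 000/well in MEM with 2% FCS and infected with EV71. Three 8-step 1:5 dilution series from 100 μM. Incubated 2-3 days until maximal CPE, then scored for CPE reduction. EC50 is the median of three dose-response curves.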

[7] = test system: Enterovirus A71; test: Antiviral activity against Enterovirus 71 TW/70902/08 clinical isolates incubated for 2 to 3 days; format: functional; conditions: Enterovirus A
[8] = test system: Cystic fibrosis transmembrane conductance regulator (Homo sapiens), P13569 [F508del]; test: Corrector activity at CFTR F508 deletion mutant (unknown origin) expressed in HEK293 cells assessed as increase in steady-state level of F508 deletion mutant at plasma membrane at 10 uM preincubated for 24 hrs followed by compound washout by pHTomato dye based fluorescence imaging method; format: cell-based
Chain of Cystic fibrosis transmembrane conductance regulator (Homo sapiens), P13569 [F508del] (P13569 as listed by the source): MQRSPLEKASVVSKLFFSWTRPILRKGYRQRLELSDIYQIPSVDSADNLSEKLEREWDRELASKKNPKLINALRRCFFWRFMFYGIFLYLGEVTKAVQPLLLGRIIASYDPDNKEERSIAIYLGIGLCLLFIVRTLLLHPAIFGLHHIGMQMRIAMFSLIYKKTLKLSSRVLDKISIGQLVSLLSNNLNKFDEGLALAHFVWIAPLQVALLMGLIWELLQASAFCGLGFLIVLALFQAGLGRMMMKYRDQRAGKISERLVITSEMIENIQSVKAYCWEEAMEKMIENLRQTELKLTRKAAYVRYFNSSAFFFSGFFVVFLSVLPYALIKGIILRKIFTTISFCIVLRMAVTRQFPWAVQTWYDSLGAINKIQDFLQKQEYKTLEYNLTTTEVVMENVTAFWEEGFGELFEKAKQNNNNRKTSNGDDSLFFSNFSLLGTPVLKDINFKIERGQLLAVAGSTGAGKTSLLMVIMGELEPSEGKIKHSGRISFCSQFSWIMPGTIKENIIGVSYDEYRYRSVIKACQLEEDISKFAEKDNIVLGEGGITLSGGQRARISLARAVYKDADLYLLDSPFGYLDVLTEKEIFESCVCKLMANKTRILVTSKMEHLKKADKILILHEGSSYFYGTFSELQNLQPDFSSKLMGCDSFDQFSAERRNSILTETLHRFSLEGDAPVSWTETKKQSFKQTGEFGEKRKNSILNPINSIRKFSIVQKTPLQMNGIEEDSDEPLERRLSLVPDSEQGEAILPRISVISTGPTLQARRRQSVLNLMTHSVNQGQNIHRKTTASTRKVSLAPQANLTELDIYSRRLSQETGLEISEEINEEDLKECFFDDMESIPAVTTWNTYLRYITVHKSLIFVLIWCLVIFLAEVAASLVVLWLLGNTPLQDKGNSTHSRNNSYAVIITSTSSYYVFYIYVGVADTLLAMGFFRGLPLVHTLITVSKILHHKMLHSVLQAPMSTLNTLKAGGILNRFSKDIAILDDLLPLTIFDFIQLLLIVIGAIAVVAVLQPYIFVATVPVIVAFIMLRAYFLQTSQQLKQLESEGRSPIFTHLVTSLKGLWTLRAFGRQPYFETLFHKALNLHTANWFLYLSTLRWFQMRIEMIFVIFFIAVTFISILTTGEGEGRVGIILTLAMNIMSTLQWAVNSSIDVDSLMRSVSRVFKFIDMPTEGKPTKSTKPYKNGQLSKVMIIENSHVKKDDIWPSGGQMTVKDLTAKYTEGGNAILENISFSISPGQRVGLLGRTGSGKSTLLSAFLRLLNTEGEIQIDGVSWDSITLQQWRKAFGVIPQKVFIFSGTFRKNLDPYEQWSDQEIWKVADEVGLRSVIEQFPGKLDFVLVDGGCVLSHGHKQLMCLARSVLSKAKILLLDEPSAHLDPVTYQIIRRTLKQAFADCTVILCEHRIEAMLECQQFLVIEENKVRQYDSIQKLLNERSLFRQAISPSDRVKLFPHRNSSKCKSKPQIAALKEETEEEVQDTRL
Method in brief: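 HEK293 cells were transiently transfected (Lipofectamine 2000) with F508del-CFTR-pHTomato plus co-expressed soluble eGFP, then kept 24 h at 37 °C. Next, 24 h at 30 °C with 10 μM drug. Imaging in pH 7.4 HEPES buffer, then extracellular pH shifted to ~6.5 (MES) and ~8.8 (Tris). The eGFP-normalized fluorescence rise (ΔF) estimates membrane CFTR.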

[9] = test system: rhinovirus B14; test: Antiviral activity against Rhinovirus 14 after 2 to 3 days by cell based MTS assay; format: functional; conditions: Rhinovirus B; read-out: EC50
[10] = test system: Enterovirus A71; test: Antiviral activity against Enterovirus 71 11316 clinical isolates incubated for 2 to 3 days; format: functional; conditions: Enterovirus A
[11] = test system: Enterovirus A71; test: Antiviral activity against Enterovirus 71 H08300 461#812 clinical isolates incubated for 2 to 3 days; format: functional; conditions: Enterovirus A
[12] = test system: Enterovirus A71; test: Antiviral activity against Enterovirus 71 TW/1956/05 clinical isolates incubated for 2 to 3 days; format: functional; conditions: Enterovirus A
[13] = test system: Coxsackievirus B3; test: Antiviral activity against Coxsackievirus B3 after 2 to 3 days by cell based MTS assay; format: functional; conditions: Enterovirus B
[14] = target: Glycogen synthase kinase-3 beta (Homo sapiens) (UniProt P49841); test: Inhibition of full-length recombinant human N-terminal GST-tagged GSK3beta expressed in baculovirus infected sf9 cells assessed as residual activity at 100 uM using YRRAAVPPSPSLSRHSSPHQ(pS)EDEEE as substrate by ADP-Glo bioluminescence assay relative to control relative to control
Chain of Glycogen synthase kinase-3 beta (Homo sapiens) (P49841 whole entry, looked up): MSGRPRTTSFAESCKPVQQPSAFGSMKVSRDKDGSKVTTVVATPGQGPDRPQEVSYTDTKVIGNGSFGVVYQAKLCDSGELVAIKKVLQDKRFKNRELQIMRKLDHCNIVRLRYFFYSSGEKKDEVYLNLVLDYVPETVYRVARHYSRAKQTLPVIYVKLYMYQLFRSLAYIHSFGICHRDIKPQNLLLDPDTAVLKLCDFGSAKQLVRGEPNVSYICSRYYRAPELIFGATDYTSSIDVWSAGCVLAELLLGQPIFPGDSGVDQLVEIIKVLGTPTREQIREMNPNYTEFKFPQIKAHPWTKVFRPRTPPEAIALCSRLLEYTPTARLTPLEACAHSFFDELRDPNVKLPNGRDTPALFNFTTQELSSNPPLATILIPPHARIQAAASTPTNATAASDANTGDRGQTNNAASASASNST
Method in brief: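 Kinase run per the manufacturer's instructions with 10–50 ng enzyme in 10 μL at 30 °C for 10 min. NP-40 or BSA was added for some kinases. Compound was tested at 100 μM, with activity given as % residual. Values are the mean of two independent replicates.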

[15] = test system: Poliovirus 1; test: Antiviral activity against Poliovirus 1 after 2 to 3 days by cell based MTS assay; format: functional; conditions: Enterovirus C
Method in brief: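 Vero cells seeded at 20 000/well in MEM with 2% FCS. Three 8-step 1:5 dilution series from 100 μM, then virus, then cells; 2–3 days until maximal CPE. Read-out: 5% MTS for 1.5 h at 37°C, absorbance at 498 nm, expressed as % of untreated controls. EC50 taken as the median of 3 dose-response curves.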

[16] = target: CDK2/Cyclin A2 (Homo sapiens) (UniProt P24941+P20248); test: Inhibition of full-length recombinant human N-terminal GST-tagged CDK2/cyclin A2 expressed in baculovirus infected sf9 cells assessed as residual activity at 100 uM using histone H1 as substrate by ADP-Glo bioluminescence assay relative to control relative to control; method in brief: as §1
[17] = target: CDK9/Cyclin K (Homo sapiens) (UniProt P50750+O75909); test: Inhibition of full-length recombinant human N-terminal GST-tagged CDK9/cyclin K expressed in baculovirus infected sf9 cells assessed as residual activity at 100 uM using KTFCGTPEYLAPEVRREPRILSEEEQEMFRDFDYIADWC as substrate by ADP-Glo bioluminescence assay relative to control relative to control; method in brief: as §1
[18] = test system: Cystic fibrosis transmembrane conductance regulator (Homo sapiens), P13569 [F508del]; test: Potentiator activity at CFTR F508 deletion mutant (unknown origin) expressed in HEK293 cells assessed as increase in aninon permeability at 10 uM […] by YFP probe based imaging method; format: cell-based
[19] = target: Receptor-type tyrosine-protein kinase FLT3 (Homo sapiens) (UniProt P36888); test: Inhibition of recombinant human N-terminal GST-tagged FLT3 (571 to 993 residues) expressed in baculovirus infected sf9 cells assessed as residual activity using myelin basic protein as substrate at 100 uM by ADP-Glo bioluminescence assay relative to control relative to control; method in brief: as §1
Chain of Receptor-type tyrosine-protein kinase FLT3 (Homo sapiens) (P36888 whole entry, the tested form may be a part): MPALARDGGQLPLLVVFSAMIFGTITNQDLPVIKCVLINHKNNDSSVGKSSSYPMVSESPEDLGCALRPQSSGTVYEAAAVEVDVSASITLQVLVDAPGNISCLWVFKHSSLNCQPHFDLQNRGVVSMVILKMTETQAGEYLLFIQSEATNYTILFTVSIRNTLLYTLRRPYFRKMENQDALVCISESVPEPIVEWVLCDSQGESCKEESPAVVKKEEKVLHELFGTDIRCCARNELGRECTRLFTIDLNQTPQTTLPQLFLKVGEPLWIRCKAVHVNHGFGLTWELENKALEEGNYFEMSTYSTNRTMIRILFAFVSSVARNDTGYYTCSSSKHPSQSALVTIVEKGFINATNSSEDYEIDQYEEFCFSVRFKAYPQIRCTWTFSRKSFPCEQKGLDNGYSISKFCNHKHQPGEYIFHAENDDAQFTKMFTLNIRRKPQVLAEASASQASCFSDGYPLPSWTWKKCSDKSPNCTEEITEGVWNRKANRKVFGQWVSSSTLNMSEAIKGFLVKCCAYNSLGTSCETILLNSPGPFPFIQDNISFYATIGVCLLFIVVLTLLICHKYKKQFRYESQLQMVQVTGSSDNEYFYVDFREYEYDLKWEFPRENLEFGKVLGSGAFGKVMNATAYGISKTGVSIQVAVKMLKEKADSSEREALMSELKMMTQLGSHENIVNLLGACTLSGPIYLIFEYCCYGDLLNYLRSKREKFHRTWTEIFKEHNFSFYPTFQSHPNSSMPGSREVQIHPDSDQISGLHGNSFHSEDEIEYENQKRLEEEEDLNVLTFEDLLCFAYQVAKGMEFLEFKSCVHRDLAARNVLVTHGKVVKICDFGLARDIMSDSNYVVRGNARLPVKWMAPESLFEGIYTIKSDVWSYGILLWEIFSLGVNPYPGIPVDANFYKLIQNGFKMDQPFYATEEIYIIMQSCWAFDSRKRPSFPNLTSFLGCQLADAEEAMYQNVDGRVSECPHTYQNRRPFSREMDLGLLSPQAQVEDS

[20] = Cytotoxicity against human RD cells after 2 to 3 days by MTS method; format: cell-based
Method in brief: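 Uninfected RD cells, 20 000/well in 2% FCS medium, run in parallel with the antiviral assay. Three 8-step 1:5 dilution series from 100 μM, 2-3 days. Read-out by 5% MTS, 1.5 h at 37 °C, absorbance 498 nm, as % of untreated controls. CC50 is the 50% metabolic activity point, median of 3 curves.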

[21] = target: PI3-kinase p110-alpha/p85-alpha (Homo sapiens) (UniProt P27986+P42336); test: Inhibition of full length recombinant human N-terminal His6-tagged PI3Kalpha (1 to 1068 residues)/full length human N-terminal myc-tagged P85alpha (1 to 724 residues) expressed in Sf9 insect cells assessed as residual activity at 100 uM using PI : PS as substrate in presence of [gamma-33P]-ATP by scintillation counting method relative to control
[22] = target: Proto-oncogene tyrosine-protein kinase Src (Homo sapiens) (UniProt P12931); test: Inhibition of full-length recombinant human N-terminal GST-tagged SRC expressed in Escherichia coli assessed as residual activity at 100 uM using KVEKIGEGTYGVVYK-amide as substrate by ADP-Glo bioluminescence assay relative to control relative to control; method in brief: as §1
Chain of Proto-oncogene tyrosine-protein kinase Src (Homo sapiens) (P12931 2-536 limits assumed): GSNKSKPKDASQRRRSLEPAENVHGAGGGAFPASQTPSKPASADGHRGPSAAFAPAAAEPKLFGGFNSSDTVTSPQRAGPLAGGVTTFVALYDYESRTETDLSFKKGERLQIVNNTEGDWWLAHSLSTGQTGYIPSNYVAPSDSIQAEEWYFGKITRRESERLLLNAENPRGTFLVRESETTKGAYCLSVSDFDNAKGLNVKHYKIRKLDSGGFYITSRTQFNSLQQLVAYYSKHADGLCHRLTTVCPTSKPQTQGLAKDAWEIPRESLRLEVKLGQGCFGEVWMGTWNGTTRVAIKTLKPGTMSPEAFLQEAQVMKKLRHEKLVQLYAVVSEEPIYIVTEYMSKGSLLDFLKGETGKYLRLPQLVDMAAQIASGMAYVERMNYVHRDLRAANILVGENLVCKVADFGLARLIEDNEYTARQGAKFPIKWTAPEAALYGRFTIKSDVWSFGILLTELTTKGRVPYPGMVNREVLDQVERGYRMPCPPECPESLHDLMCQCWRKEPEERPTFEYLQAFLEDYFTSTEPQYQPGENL

With CC(=O)c1cccc(Nc2nc(-c3sc(NC(=O)OC(C)(C)C)nc3C)cs2)c1 the selectivity ratio [1] was 71.1, the Activity [2] was 57% and the Activity [3] was 25%. For the same molecule, the Activity [4] was 53%, the EC50 [5] was 2930 nM and the EC50 [6] was 1420 nM. For the same molecule, the EC50 [7] was 3.58 µM, the Activity [8] was “Active” and the EC50 [9] was > 232 µM. For the same molecule, the EC50 [10] was < 1390 nM, the EC50 [11] was 970 nM and the EC50 [12] was < 1390 nM. For the same molecule, the EC50 [13] was 2740 nM, the Activity [14] was 79% and the EC50 [15] was 13.3 µM. The Activity [16] was 62%, the Activity [17] was 49% and the Activity [18] was “inactive”. For the same molecule, the Activity [19] was 59%, the CC50 [20] was 42.3 µM and the Activity [21] was 64%. For the same molecule, the Activity [22] was 32%.
